Screening data deposited in PubChem by Broad Institute.
dFosB act = mouse delta FosB homodimer activation | P13346 | purified delta FosB, TAMRA-CDK5 oligo fluorescence polarization; percent of positive-control signal above neutral wells | activation, % at 25 µM | 340,000 tested, 0.99% active | AID 493131;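 active = mean activation above about 17%, with every replicate also reaching it, limit read from the data, passing the limit was not always enough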
Target sequence (P13346 whole entry, looked up): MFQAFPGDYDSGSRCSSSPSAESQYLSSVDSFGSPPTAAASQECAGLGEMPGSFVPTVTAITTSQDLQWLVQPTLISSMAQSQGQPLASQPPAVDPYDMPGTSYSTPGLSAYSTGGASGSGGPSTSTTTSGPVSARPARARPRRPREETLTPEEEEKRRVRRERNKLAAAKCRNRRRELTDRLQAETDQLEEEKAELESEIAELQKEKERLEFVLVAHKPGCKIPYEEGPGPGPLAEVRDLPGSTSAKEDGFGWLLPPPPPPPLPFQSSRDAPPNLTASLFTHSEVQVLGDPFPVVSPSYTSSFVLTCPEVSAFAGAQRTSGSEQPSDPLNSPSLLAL
FGF22 binding-1 = FGF22 (human) thermal shift binding | Q9HCT0 | activity (Tm shift, normalised), % at 9.99 µM | AID 651658 | recombinant FGF22 thermal shift, SYPRO orange fluorescence; percent of sucrose octasulfate shift, DMSO zero | 340,000 tested, 1.5% active;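 active = mean Tm shift, scaled 0 neutral to 100 positive control, at about 1.3% or above, every replicate too, limit read from the data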
Target sequence (Q9HCT0 whole entry, looked up): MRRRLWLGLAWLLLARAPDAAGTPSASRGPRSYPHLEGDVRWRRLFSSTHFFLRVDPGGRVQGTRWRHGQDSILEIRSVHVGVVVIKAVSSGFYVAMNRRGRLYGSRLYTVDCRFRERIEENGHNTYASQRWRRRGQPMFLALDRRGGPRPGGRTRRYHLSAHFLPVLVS
S100A4 MyoIIA = S100A4-myosin IIA interaction inhibition; 360,000 tested, 0.14% active; AID 652163; inhibition, % at 10.7 µM; S100A4/TAMRA-MyoIIA peptide fluorescence polarization;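 active = mean inhibition of at least 70% across replicates, with every replicate also reaching that level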
Target sequence (P26447 whole entry, looked up): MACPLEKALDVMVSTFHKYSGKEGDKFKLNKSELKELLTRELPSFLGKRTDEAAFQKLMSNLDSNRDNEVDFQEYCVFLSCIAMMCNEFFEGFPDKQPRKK
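Test system – S100A4 monomer (human) · Compound – single-point compound testing · Schedule – 5 min incubation before reading · Probe or stimulus – TAMRA-labelled myosin IIA heavy-chain peptide probe, 5 nM · Benchmarks – neutral control DMSO, positive control TFP · Medium – Calcium-containing HEPES buffer, pH 7.2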
CFTR F508del cor = correctors of CFTR F508del function in bronchial epithelial cells | 350,000 tested, 0.36% active | CFBE cells, YFP halide quenching; stimulated with forskolin plus potentiator P3; % fluorescence drop versus neutral controls | activity (quench increase), % at 7.58 µM;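 active = mean added fluorescence quench of at least 8% versus neutral control, with both replicates also reaching 8%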;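 also: cells transiently co-express mutant CFTR-F508del with the halide-sensitive YFP; corrector assay measuring rescue of mutant channel to the surface after 24 h compound exposure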
FGF22 binding-2 = binds human FGF22 shifting its melting temperature. shares compounds with FGF22 binding-1. recombinant FGF22 thermal shift, SYPRO orange fluorescence. thermal shift activity, °C (ΔTm) at 38 µM. 1,000 tested, 2% active;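 active = fitted rise in melting shift crosses a set limit at or below the top valid dose tested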
FGF22 TSA = binders of human FGF22 by thermal shift; Tm shift (activity), % at 38 µM; shares compounds with FGF22 binding-1; 50 tested, under 10 active; Thermal shift assay, SYPRO orange, melting temperature shift; AID 743017;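 active = compounds whose fitted dose curve of melting temperature shift rises past a set threshold within the tested doses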
SYPRO no-protein = counter-screen for FGF22 binders: compound-only thermal shift, no protein. compound-only SYPRO orange thermal shift counter-screen. 1,000 tested, 2% active. AC50, µM (highest dose often 38 µM). shares compounds with FGF22 binding-1;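 active = rising signal whose fitted curve reaches the 0.54 level within the top valid dose, showing a melting point, actives reach about 13 µM in these data; inactive = the rest, including activity in the opposite direction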; also: value is where the raw curve crosses a fixed level and not half-maximal
Large screens that a line does not name were inactive (follow-up assays come after a bar, where shown). This is a sample that favours compounds with a hit; in the whole collection about 2.2% have one here.

O=C(C[C@@H]1C=C[C@H](NS(=O)(=O)c2ccc(F)cc2)[C@@H](CO)O1)NCCN1CCCCC1	none (no result: dFosB act)
O=C(Nc1ccc(OC(F)(F)C(F)F)c(NC(=O)c2ccc(F)cc2)c1)c1ccc(F)cc1	none (no result: FGF22 binding-1, S100A4 MyoIIA, CFTR F508del cor)
COc1ccc(NC(=O)N(C)C[C@H]2Oc3ccc(NC(=O)CCC(F)(F)F)cc3CC(=O)N([C@@H](C)CO)C[C@H]2C)cc1	none (no result: dFosB act)
c1ccc(Nc2c3c(nc4ccccc24)CCC3)cc1	none
O=C(N[C@H]1CC[C@@H](CCn2cc(-c3ccccn3)nn2)O[C@@H]1CO)c1cccnc1	none (no result: dFosB act)
CCCNC(=O)COCc1cc(-c2ccc3c(c2)OCO3)on1	FGF22 binding-1 29 | FGF22 binding-2 inactive | SYPRO no-protein inactive
COc1ccc(NC(=O)Nc2ccc3c(c2)CC(=O)N([C@H](C)CO)C[C@@H](C)[C@H](CN(C)S(=O)(=O)c2cn(C)cn2)O3)cc1	none (no result: dFosB act)
COc1ccc(S(=O)(=O)Nc2ccc3c(c2)CC(=O)N([C@@H](C)CO)C[C@H](C)[C@H](CN(C)Cc2ccncc2)O3)cc1	none (no result: dFosB act)
O=C(CCc1ccccc1)c1c(O)cc(O)cc1O	FGF22 binding-1 21 | FGF22 binding-2 inactive | SYPRO no-protein inactive
CCN1C/C(=C/c2cccs2)c2nc3ccccc3c(C(=O)O)c2C1	FGF22 binding-1 1.8 | FGF22 binding-2 inactive | FGF22 TSA inactive | SYPRO no-protein inactive
CCCNC(=O)N1C[C@@H]2[C@H](c3ccccc31)[C@H](CO)N2Cc1ccc(F)cc1	FGF22 binding-1 1.3 (no result: dFosB act) | FGF22 binding-2 inactive | SYPRO no-protein inactive
COc1ccc2nc(NC(=O)c3ccccc3C(=O)O)sc2c1	none
O=C1Nc2cc(Cl)c(Cl)cc2N(O)N1c1ccc(Cl)cc1	FGF22 binding-1 28 | FGF22 binding-2 inactive | SYPRO no-protein inactive
CC(=O)c1ccc(NS(=O)(=O)c2ccc(N)cc2)cc1	FGF22 binding-1 25 | FGF22 binding-2 inactive | SYPRO no-protein inactive
CC(C)NC(=O)N1C[C@@H]2[C@H](c3ccccc31)[C@@H](CO)N2Cc1ccccn1	FGF22 binding-1 15 (no result: dFosB act) | FGF22 binding-2 inactive | SYPRO no-protein inactive
C[C@@H]1CN([C@@H](C)CO)C(=O)c2cccc(NC(=O)c3ccc(-c4nccs4)cc3)c2O[C@@H]1CN(C)C	FGF22 binding-1 5.0 (no result: dFosB act) | FGF22 binding-2 inactive | SYPRO no-protein inactive
COc1ccc(S(=O)(=O)N(C)C[C@@H]2Oc3c(NC(=O)c4cc(C)nn4C)cccc3C(=O)N([C@H](C)CO)C[C@H]2C)cc1	FGF22 binding-1 1.3 (no result: dFosB act) | FGF22 binding-2 inactive | SYPRO no-protein inactive
Cc1c(CN(C)C)c2c(n1C)C(=O)c1ccc(Br)cc1-2	none (no result: FGF22 binding-1, S100A4 MyoIIA, CFTR F508del cor)
Cn1c(CN2CCN(C(=O)c3ccccc3)CC2)nc2cc([N+](=O)[O-])ccc21	none
Cc1cccc(Cn2ncc(Cl)c(Cl)c2=O)c1	FGF22 binding-1 39 | FGF22 binding-2 inactive | SYPRO no-protein inactive
COc1ccc(OC(C)C(=O)N(C)Cc2nc(-c3cccc(C)c3)no2)cc1 (configuration not stated)	FGF22 binding-1 1.6 | FGF22 binding-2 inactive | SYPRO no-protein inactive
C[C@@H]1CN([C@@H](C)CO)C(=O)c2cccc(NS(=O)(=O)c3cn(C)cn3)c2O[C@@H]1CN(C)S(=O)(=O)c1ccc(Cl)cc1	FGF22 binding-1 1.5 (no result: dFosB act) | FGF22 binding-2 inactive | SYPRO no-protein inactive
Cc1ccc(-n2c(O)c(C=NC3CCS(=O)(=O)C3)c3ccccc3c2=O)cc1C (configuration not stated)	FGF22 binding-1 1.7 | FGF22 binding-2 inactive | SYPRO no-protein inactive
Cc1nc2ccccc2c(C)c1C(=O)c1ccccc1	none
O=C(OCC(=O)c1c[nH]c2ccccc12)c1ccco1	none (no result: FGF22 binding-1, S100A4 MyoIIA, CFTR F508del cor)
CCN(Cc1ccccc1)C(=O)CSc1ccccc1C(=O)O	none
Cc1ccc(OCC(=O)N2CCN(S(C)(=O)=O)CC2)cc1	none
C[C@@H]1CN([C@@H](C)CO)C(=O)c2cccc(NC(=O)C3CC3)c2O[C@H]1CN(C)Cc1ccncc1	FGF22 binding-1 1.2 (no result: dFosB act) | FGF22 binding-2 inactive | SYPRO no-protein inactive
CCC(=O)N1CC(=O)N2[C@@H](CO)[C@@H](c3ccc(C#CC(C)C)cc3)[C@@H]2C1	none (no result: dFosB act, FGF22 binding-1)
O=C(NC(=S)Nc1ccc(O)cc1)c1ccccc1Cl	none
Cc1onc(-c2ccccc2)c1C(=O)Nc1ncc([N+](=O)[O-])s1	FGF22 binding-1 1.9 | SYPRO no-protein inactive
Cc1ccc(S(=O)(=O)N2CCN(C(=O)COC(=O)COc3ccc(Cl)c(C)c3)CC2)c(C)c1	none
COc1cccc(S(=O)(=O)N[C@@H]2CC[C@@H](CCn3cc(-c4ccccc4OC)nn3)O[C@@H]2CO)c1	none (no result: dFosB act)
C[C@H](CO)N1C[C@H](C)[C@@H](CN(C)S(=O)(=O)c2ccccc2)Oc2c(NC(=O)C3CC3)cccc2C1=O	FGF22 binding-1 2.6 | FGF22 binding-2 inactive | SYPRO no-protein inactive
C[C@H]1CN([C@@H](C)CO)C(=O)CCCn2cc(nn2)CO[C@@H]1CN(C)Cc1cccc(C(=O)O)c1	FGF22 binding-1 1.3 (no result: dFosB act) | FGF22 binding-2 inactive | SYPRO no-protein inactive
COc1ccc2c3c([nH]c2c1)[C@H](CO)N(C(C)=O)CC31CN(C(=O)c2ccc3c(c2)OCO3)C1	FGF22 binding-1 26 (no result: dFosB act) | FGF22 binding-2 inactive | SYPRO no-protein inactive
Cc1ccc(S(=O)(=O)N[C@@H]2CC[C@H](CCn3cc(C4CCCCC4)nn3)O[C@H]2CO)cc1	none (no result: dFosB act)
C[C@H]1CN([C@@H](C)CO)C(=O)c2cc(NS(C)(=O)=O)ccc2O[C@@H]1CN(C)C(=O)Nc1ccc(C(F)(F)F)cc1	none (no result: dFosB act)
CCN(CC)C(=O)C1=C(C)N(Cc2ccc(C(C)(C)C)cc2)C(=O)C(CC(=O)NC2CCCCC2)C1 (configuration not stated)	none (no result: dFosB act)
Nc1ccc(C(=O)Nc2ccc(OC(F)(F)C(F)F)c(NC(=O)c3ccc(N)cc3)c2)cc1	FGF22 binding-1 1.7 | FGF22 binding-2 inactive | SYPRO no-protein inactive
CO[C@H]1CN(C)C(=O)c2cc(NC(=O)CC(F)(F)F)ccc2OC[C@@H](C)N(C(=O)C2CC2)C[C@H]1C	none (no result: dFosB act)
C[C@@H]1CN([C@@H](C)CO)C(=O)c2cccc(N(C)C)c2O[C@H]1CN(C)Cc1ccc(C(=O)O)cc1	FGF22 binding-1 2.7 (no result: dFosB act) | FGF22 binding-2 inactive | SYPRO no-protein inactive
COc1ccccc1NC(=O)c1ccc(NC(=O)COC(=O)c2ccc(O)cc2)cc1	FGF22 binding-1 1.7 | FGF22 binding-2 inactive | SYPRO no-protein inactive
